Activity calls are given as the source filed them. The rule behind the calls is not given here.
Key:
[1] = molecular target: T1, P2Y purinoceptor 6 (Homo sapiens, UniProt Q15077); assay: Agonist activity at human recombinant P2Y6 receptor expressed in human 1321N1 cells using [3H]inositol as substrate assessed as [3H]inositol phosphate formation after 30 mins by liquid scintillation counting analysis; format: functional, cell-based
Outline: (§1)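 PLC activation measured in 1321N1 human astrocytoma cells stably expressing recombinant hP2Y2, hP2Y4 or hP2Y6 receptor; potency given as EC50 or % activation.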

[2] = molecular target: T2, P2Y purinoceptor 4 (Homo sapiens, UniProt P51582); assay: Agonist activity at human recombinant P2Y4 receptor expressed in human 1321N1 cells using [3H]inositol as substrate assessed as [3H]inositol phosphate formation at 10 uM after 30 mins by liquid scintillation counting analysis; format: functional, cell-based; outline: as §1
[3] = molecular target: T3, P2Y purinoceptor 2 (Homo sapiens, UniProt P41231); assay: Agonist activity at human recombinant P2Y2 receptor expressed in human 1321N1 cells using [3H]inositol as substrate assessed as [3H]inositol phosphate formation after 30 mins by liquid scintillation counting analysis; format: functional, cell-based; outline: as §1
[4] = molecular target: T2, P2Y purinoceptor 4; assay: Agonist activity at human recombinant P2Y4 receptor expressed in human 1321N1 cells using [3H]inositol as substrate assessed as [3H]inositol phosphate formation after 30 mins by liquid scintillation counting analysis; format: functional, cell-based; outline: as §1
[5] = species: Homo sapiens; assay: Selectivity ratio of EC50 for human recombinant P2Y4 receptor to EC50 for human recombinant P2Y6 receptor
[6] = species: Homo sapiens; assay: Selectivity ratio of EC50 for human recombinant P2Y2 receptor to EC50 for human recombinant P2Y6 receptor
[7] = molecular target: T1, P2Y purinoceptor 6; assay: Binding affinity to human recombinant P2Y6 receptor expressed in human 1321N1 cells after 2 mins by flow cytometry in presence of MRS2957; format: cell-based
Outline: (§2)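 1321N1-P2Y6R cells preincubated 30 min with known ligand (UDP 10 μM, MRS2957 0.5 μM, MRS2578 1 μM), then briefly exposed (2 min) to fluorescent agonist; labeling quantified by flow cytometry.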

[8] = molecular target: P2Y purinoceptor 1 (Homo sapiens) (UniProt P47900); assay: Binding affinity to P2Y1 receptor (unknown origin) expressed in human 1321N1 cells at 400 nM after 60 mins by flow cytometry; format: cell-based
[9] = molecular target: T1, P2Y purinoceptor 6; assay: Binding affinity to human recombinant P2Y6 receptor expressed in human 1321N1 cells assessed as surface bound fraction at 400 nM after 60 mins by flow cytometry in sucrose containing media; format: cell-based
Outline: (§3)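 1321N1-P2Y6R cells incubated with 400 nM fluorescent ligand at 37 °C for 60 min; nonspecific binding with 100 μM UDP; surface fraction in 0.4 M sucrose medium; internalized fraction as acid-insensitive fluorescence after 3 × 5 min acid wash (pH 3.5); fluorescence converted to MESF, nonspecific subtracted.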

[10] = molecular target: T1, P2Y purinoceptor 6; assay: Binding affinity to human recombinant P2Y6 receptor expressed in human 1321N1 cells after 2 mins by flow cytometry in presence of UDP; format: cell-based; outline: as §2
[11] = molecular target: T1, P2Y purinoceptor 6; assay: Binding affinity to human recombinant P2Y6 receptor expressed in human 1321N1 cells at 400 nM after 60 mins by flow cytometry at 400 nM after 60 mins by flow cytometry; format: cell-based; outline: as §3
[12] = molecular target: T1, P2Y purinoceptor 6; assay: Agonist activity at human recombinant P2Y6 receptor expressed in human 1321N1 cells assessed as compound internalization at 1 uM after 60 mins by confocal microscopy in presence of sucrose; format: cell-based
Outline: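 P2Y6R-expressing 1321N1 cells incubated with 1 μM fluorescent agonist for 60 min at 37 °C in medium containing 0.4 M sucrose; labeling imaged by confocal microscopy.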

[13] = molecular target: T1, P2Y purinoceptor 6; assay: Binding affinity to human recombinant P2Y6 receptor expressed in human 1321N1 cells at 500 nM after 60 mins by fluorescence microscopy in presence of MRS2957; format: cell-based
Outline: (§4)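 P2Y6R-expressing 1321N1 cells preincubated 30 min at 37 °C with 500 nM MRS2957 or MRS2578, then exposed to 500 nM fluorescent agonist for 60 min at 37 °C; imaged by fluorescence microscopy (excitation 495 nm, emission 519 nm).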

[14] = molecular target: T1, P2Y purinoceptor 6; assay: Binding affinity to human recombinant P2Y6 receptor expressed in human 1321N1 cells at 500 nM after 3 hrs by flow cytometry in presence of UDP relative to control; format: cell-based
Outline: (§5)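 Saturation labeling by flow cytometry, 10 nM to 1.5 μM fluorescent ligand, 3 h at 37 °C on 1321N1-P2Y6R cells; nonspecific binding with 100 μM UDP; autofluorescence from ligand-free cells; values as MESF.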

[15] = molecular target: T1, P2Y purinoceptor 6; assay: Binding affinity to human recombinant P2Y6 receptor expressed in human 1321N1 cells assessed as compound internalization measured as the acid-insensitive fraction following acid wash at 400 nM after 60 mins by flow cytometry; format: cell-based; outline: as §3
[16] = molecular target: T1, P2Y purinoceptor 6; assay: Agonist activity at human recombinant P2Y6 receptor expressed in human 1321N1 cells assessed as compound internalization at 2 uM after 60 mins by confocal microscopy; format: cell-based
Outline: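 Confocal microscopy of P2Y6R-expressing 1321N1 cells after 60 min at 37 °C with 2 μM fluorescent agonist; cells without ligand served as control.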

[17] = molecular target: T1, P2Y purinoceptor 6; assay: Binding affinity to human recombinant P2Y6 receptor expressed in human 1321N1 cells at 500 nM after 60 mins by fluorescence microscopy in presence of MRS2578; format: cell-based; outline: as §4
[18] = molecular target: T1, P2Y purinoceptor 6; assay: Binding affinity to human recombinant P2Y6 receptor expressed in human 1321N1 cells at 10 nM to 1.5 uM after 3 hrs by flow cytometry relative to control; format: cell-based; outline: as §5
[19] = molecular target: T4, P2Y purinoceptor 14 (Homo sapiens) (UniProt Q15391); assay: Agonist activity at human P2Y14 receptor expressed in rat C6 cells assessed as inhibition of forskolin-stimulated adenylate cyclase up to 10 uM; format: functional, cell-based
T4 sequence (whole entry): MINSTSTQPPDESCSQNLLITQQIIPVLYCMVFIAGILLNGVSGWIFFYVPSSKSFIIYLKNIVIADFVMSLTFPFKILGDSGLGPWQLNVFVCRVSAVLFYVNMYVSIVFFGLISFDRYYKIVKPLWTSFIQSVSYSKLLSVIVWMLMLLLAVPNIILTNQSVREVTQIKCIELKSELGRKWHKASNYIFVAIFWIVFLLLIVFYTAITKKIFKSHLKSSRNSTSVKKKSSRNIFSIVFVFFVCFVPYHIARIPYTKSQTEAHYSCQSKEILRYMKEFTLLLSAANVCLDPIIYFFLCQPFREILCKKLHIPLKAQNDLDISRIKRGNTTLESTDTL

[20] = molecular target: T1, P2Y purinoceptor 6; assay: Binding affinity to human recombinant P2Y6 receptor expressed in human 1321N1 cells at 10 nM to 10 uM after 60 mins by flow cytometry relative to control; format: cell-based
Outline: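 Flow cytometry of 1321N1-P2Y6R and control 1321N1 cells after 60 min with 10 nM to 10 μM fluorescent ligand.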

[21] = molecular target: T1, P2Y purinoceptor 6; assay: Binding affinity to human recombinant P2Y6 receptor expressed in human 1321N1 cells assessed as association rate constant at 400 nM by flow cytometry; format: cell-based
Outline: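 Flow cytometric kinetics of 400 nM fluorescent ligand binding to 1321N1-P2Y6R cells at 37 °C; nonspecific binding defined with 100 μM UDP; association rate constant k1 derived from time course.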

[22] = molecular target: T1, P2Y purinoceptor 6; assay: Binding affinity to human recombinant P2Y6 receptor expressed in human 1321N1 cells at 400 nM after 3 hrs by flow cytometry; format: cell-based
Outline: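 FCM histogram of 1321N1-P2Y6R cells after 3 h incubation with 400 nM fluorescent ligand; total, nonspecific and autofluorescence measured; three independent experiments.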

[23] = molecular target: T1, P2Y purinoceptor 6; assay: Binding affinity to human recombinant P2Y6 receptor expressed in human 1321N1 cells after 2 mins by flow cytometry in presence of MRS2578; format: cell-based; outline: as §2
[24] = molecular target: T1, P2Y purinoceptor 6; assay: Binding affinity to human recombinant P2Y6 receptor expressed in human 1321N1 cells at 100 nM to 1 uM by flow cytometry in presence of UDP; format: cell-based
Outline: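 1321N1 cells with or without P2Y6R labeled with 100 nM to 1 μM Cy5 conjugate; blockade tested with 100 μM UDP; read by flow cytometry.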

[25] = molecular target: T1, P2Y purinoceptor 6; assay: Binding affinity to human recombinant P2Y6 receptor expressed in human 1321N1 cells at 400 nM after 60 mins by flow cytometry; format: cell-based
[26] = molecular target: T3, P2Y purinoceptor 2; assay: Agonist activity at human recombinant P2Y2 receptor expressed in human 1321N1 cells using [3H]inositol as substrate assessed as [3H]inositol phosphate formation at 10 uM after 30 mins by liquid scintillation counting analysis; format: functional, cell-based; outline: as §1

T2 sequence (P51582 whole entry): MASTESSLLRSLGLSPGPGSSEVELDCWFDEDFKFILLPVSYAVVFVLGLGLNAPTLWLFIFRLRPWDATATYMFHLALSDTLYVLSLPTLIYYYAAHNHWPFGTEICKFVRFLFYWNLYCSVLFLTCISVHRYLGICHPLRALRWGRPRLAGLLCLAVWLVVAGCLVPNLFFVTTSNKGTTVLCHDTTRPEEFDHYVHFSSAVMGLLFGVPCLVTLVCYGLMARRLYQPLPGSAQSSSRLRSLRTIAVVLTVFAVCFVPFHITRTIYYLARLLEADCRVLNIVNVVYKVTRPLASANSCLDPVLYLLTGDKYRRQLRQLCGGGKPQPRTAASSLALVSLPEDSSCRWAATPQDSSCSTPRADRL
T3 sequence (P41231 whole entry): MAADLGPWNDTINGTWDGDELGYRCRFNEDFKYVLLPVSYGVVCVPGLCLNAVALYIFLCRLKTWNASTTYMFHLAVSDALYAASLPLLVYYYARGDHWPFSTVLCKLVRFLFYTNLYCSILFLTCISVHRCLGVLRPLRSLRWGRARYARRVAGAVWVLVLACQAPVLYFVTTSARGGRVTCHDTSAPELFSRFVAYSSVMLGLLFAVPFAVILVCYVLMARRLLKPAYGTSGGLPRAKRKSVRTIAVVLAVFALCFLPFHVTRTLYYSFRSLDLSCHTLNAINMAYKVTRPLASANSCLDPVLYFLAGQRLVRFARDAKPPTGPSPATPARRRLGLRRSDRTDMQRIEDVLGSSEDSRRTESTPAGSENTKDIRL
T1 sequence (Q15077 whole entry): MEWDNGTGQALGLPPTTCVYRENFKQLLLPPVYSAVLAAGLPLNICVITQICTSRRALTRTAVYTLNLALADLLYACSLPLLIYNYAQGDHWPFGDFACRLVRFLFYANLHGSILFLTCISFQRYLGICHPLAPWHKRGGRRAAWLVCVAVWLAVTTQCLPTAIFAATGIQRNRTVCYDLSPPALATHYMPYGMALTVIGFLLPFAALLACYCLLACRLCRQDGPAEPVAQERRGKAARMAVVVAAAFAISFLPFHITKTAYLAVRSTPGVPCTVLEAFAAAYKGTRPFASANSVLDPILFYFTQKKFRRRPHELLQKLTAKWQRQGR
Sequence of P2Y purinoceptor 1 (Homo sapiens) (P47900 whole entry): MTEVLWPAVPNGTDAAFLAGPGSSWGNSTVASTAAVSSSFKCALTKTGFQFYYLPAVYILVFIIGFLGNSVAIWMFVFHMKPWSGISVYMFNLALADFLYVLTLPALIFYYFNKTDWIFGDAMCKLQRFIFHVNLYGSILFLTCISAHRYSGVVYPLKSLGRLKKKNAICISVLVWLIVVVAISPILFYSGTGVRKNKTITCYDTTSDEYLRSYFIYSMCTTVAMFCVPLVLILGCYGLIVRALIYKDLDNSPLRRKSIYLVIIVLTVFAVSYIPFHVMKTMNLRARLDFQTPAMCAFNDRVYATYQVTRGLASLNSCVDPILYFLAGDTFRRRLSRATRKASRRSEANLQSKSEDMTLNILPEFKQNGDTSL

SMILES | EC50 [1] | Activity [2] | EC50 [3] | EC50 [4] | also measured
CO/N=c1/ccn([C@@H]2O[C@H](COP(=O)(O)OP(=O)(O)OP(=O)(O)Oc3ccc4ccccc4c3)[C@@H](O)[C@H]2O)c(=O)[nH]1 | 731 nM | < 50% | 2900 nM | – | –
O=c1[nH]/c(=N\OCc2cccc(Br)c2)ccn1[C@@H]1O[C@H](COP(=O)(O)OP(=O)(O)O)[C@@H](O)[C@H]1O | 39 nM | – | 6200 nM | > 10000 nM | Ratio EC50 [5]: > 260; Ratio EC50 [6]: 160
O=c1ccn([C@@H]2O[C@H](COP(=O)(O)OP(=O)(O)OP(=O)(O)OC[C@H]3O[C@@H](n4cc/c(=N/OCc5ccccc5)[nH]c4=O)[C@H](O)[C@@H]3O)[C@@H](O)[C@H]2O)c(=O)[nH]1 | 126 nM | – | 1700 nM | 636 nM | –
N=c1ccc2c(-c3ccc(C(=O)NCCCCCCn4cc(CCC#Cc5cccc(CO/N=c6/ccn([C@@H]7O[C@H](COP(=O)(O)OP(=O)(O)O)[C@@H](O)[C@H]7O)c(=O)[nH]6)c5)nn4)cc3C(=O)O)c3ccc(N)c(S(=O)(=O)O)c3oc-2c1S(=O)(=O)O | 9 nM | < 50% | 2500 nM | – | Activity [7]: inactive; Activity [8]: inactive; Activity [9]: 17%; Ratio EC50 [5]: > 1100; Activity [10]: inactive; Activity [11]: 23%; Activity [12]: inactive; Activity [13]: inactive; Ratio [14]: 4; Activity [15]: 77%; Activity [16]: Active; Activity [17]: inactive; Activity [18]: Active; Ratio EC50 [6]: 280; inhibition [19]: inactive; Activity [20]: Active; K [21]: 0.019 min⁻¹; Activity [22]: Active; Activity [23]: inactive
CC(=O)NCCn1cc(CCOP(=O)(O)OP(=O)(O)OP(=O)(O)OC[C@H]2O[C@@H](n3cc/c(=N/OCc4ccccc4)[nH]c3=O)[C@H](O)[C@@H]2O)nn1 | 879 nM | – | 3800 nM | 3300 nM | –
C#CCCC#Cc1cccc(CO/N=c2/ccn([C@@H]3O[C@H](COP(=O)(O)OP(=O)(O)O)[C@@H](O)[C@H]3O)c(=O)[nH]2)c1 | 100 nM | – | 3900 nM | 952 nM | –
CN1/C(=C/C=C/C=C/C2=[N+](CCCCCCC(=O)NCCCCCCn3cc(CCC#Cc4cccc(CO/N=c5/ccn([C@@H]6O[C@H](COP(=O)(O)OP(=O)(O)O)[C@@H](O)[C@H]6O)c(=O)[nH]5)c4)nn3)c3ccccc3C2(C)C)C(C)(C)c2ccccc21 | – | – | – | – | Activity [24]: inactive
O=c1[nH]/c(=N\OCc2ccc(Br)cc2)ccn1[C@@H]1O[C@H](COP(=O)(O)OP(=O)(O)O)[C@@H](O)[C@H]1O | 32 nM | – | 5200 nM | 7440 nM | –
O=c1[nH]/c(=N\OCc2ccc([N+](=O)[O-])cc2)ccn1[C@@H]1O[C@H](COP(=O)(O)OP(=O)(O)O)[C@@H](O)[C@H]1O | 41 nM | – | 3300 nM | 2200 nM | –
O=c1[nH]/c(=N\OCc2ccccc2)ccn1[C@@H]1O[C@H](COP(=O)(O)OP(=O)(O)O)[C@@H](O)[C@H]1O | – | – | – | – | EC50 ([1]; 1321-n1): 26 nM
N=c1ccc2c(-c3ccc(C(=O)NCCCCCCn4cc(CCC#Cc5cccc(CO/N=c6/ccn([C@@H]7O[C@H](COP(=O)(O)O)[C@@H](O)[C@H]7O)c(=O)[nH]6)c5)nn4)cc3C(=O)O)c3ccc(N)c(S(=O)(=O)O)c3oc-2c1S(=O)(=O)O | – | – | – | – | Activity [25]: inactive
C#CCCCOP(=O)(O)OP(=O)(O)OP(=O)(O)OC[C@H]1O[C@@H](n2cc/c(=N/OCc3ccccc3)[nH]c2=O)[C@H](O)[C@@H]1O | > 10000 nM | < 50% | – | – | –
C#CCCOP(=O)(O)OP(=O)(O)OP(=O)(O)OC[C@H]1O[C@@H](n2cc/c(=N/OCc3ccccc3)[nH]c2=O)[C@H](O)[C@@H]1O | 1750 nM | < 50% | – | – | Activity [26]: < 50%
O=c1[nH]/c(=N\OCc2cccc(I)c2)ccn1[C@@H]1O[C@H](COP(=O)(O)OP(=O)(O)O)[C@@H](O)[C@H]1O | 19 nM | – | 2500 nM | 352 nM | –
O=c1[nH]/c(=N\OCc2ccc(I)cc2)ccn1[C@@H]1O[C@H](COP(=O)(O)OP(=O)(O)O)[C@@H](O)[C@H]1O | 148 nM | < 50% | – | – | –
